Reference: ChEMBL document CHEMBL3098086, “Synthesis and biological evaluation of α-triazolyl chalcones as a new type of potential antimicrobial agents and their interaction with calf thymus DNA and human serum albumin” (Eur J Med Chem, 2014)
≈ marks a conversion by molar mass, not a printed value.

Columns and labels:
Candida = experiment: Antifungal activity against Candida mycoderma ATCC 96918 after 24 hrs by micro broth dilution method; assay type: functional; conditions: ATCC 96918, 24 h
How it was run: (§1)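 Fungi: C. albicans ATCC 76615 and C. mycoderma ATCC 96918. MICs by two-fold broth microdilution in 96-well plates per NCCLS. Fluconazole served as positive control.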

Candida albicans = experiment: Antifungal activity against Candida albicans ATCC 76615 after 24 hrs by micro broth dilution method; assay type: functional; conditions: ATCC 76615, 24 h; how it was run: as §1
Bacillus = experiment: Antibacterial activity against Bacillus proteus ATCC 13315 after 24 hrs by twofold serial dilution method; assay type: functional; conditions: ATCC 13315, 24 h
How it was run: (§2)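 Bacterial strains: S. aureus ATCC 25923, B. subtilis ATCC 21216, M. luteus ATCC 4698, E. coli JM109, P. aeruginosa ATCC 27853, B. proteus ATCC 13315. MICs by two-fold broth microdilution in 96-well plates per NCCLS. Chloromycin and Norfloxacin served as positive controls.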

Pseudomonas aeruginosa = experiment: Antibacterial activity against Pseudomonas aeruginosa ATCC 27853 after 24 hrs by twofold serial dilution method; assay type: functional; conditions: ATCC 27853, 24 h; how it was run: as §2
Escherichia coli = experiment: Antibacterial activity against Escherichia coli JM109 after 24 hrs by twofold serial dilution method; assay type: functional; conditions: JM109, 24 h; how it was run: as §2
Salmonella typhi = experiment: Antibacterial activity against Bacillus typhi after 24 hrs by twofold serial dilution method; assay type: functional, Salmonella enterica subsp. enterica serovar Typhi; conditions: Salmonella enterica
How it was run: (§3)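 Two-fold broth microdilution per NCCLS recommendations. The MIC was read as the minimum inhibitory concentration. Chloromycin and Norfloxacin served as positive controls. Strains were Bacillus typhi (Gram-negative panel) and methicillin-resistant S. aureus N315.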

Micrococcus luteus = experiment: Antibacterial activity against Micrococcus luteus ATCC 4698 after 24 hrs by twofold serial dilution method; assay type: functional; conditions: ATCC 4698, 24 h; how it was run: as §2
Bacillus subtilis = experiment: Antibacterial activity against Bacillus subtilis ATCC 21216 after 24 hrs by twofold serial dilution method; assay type: functional; conditions: ATCC 21216, 24 h; how it was run: as §2
Staphylococcus aureus [1] = experiment: Antibacterial activity against Staphylococcus aureus ATCC 25923 after 24 hrs by twofold serial dilution method; assay type: functional; conditions: ATCC 25923, 24 h; how it was run: as §2
Staphylococcus aureus [2] = experiment: Antibacterial activity against methicillin-resistant staphylococcus aureus N315 after 24 hrs by twofold serial dilution method; assay type: functional; conditions: N315, 24 h; how it was run: as §3

| SMILES | MIC (Candida) [µg/mL] | MIC (Candida albicans) [µg/mL] | MIC (Bacillus) [µg/mL] | MIC (Pseudomonas aeruginosa) [µg/mL] | MIC (Escherichia coli) [µg/mL] | MIC (Salmonella typhi) [µg/mL] | MIC (Micrococcus luteus) [µg/mL] | MIC (Bacillus subtilis) [µg/mL] | MIC (Staphylococcus aureus [1]) [µg/mL] | MIC (Staphylococcus aureus [2]) [µg/mL] |
| --- | --- | --- | --- | --- | --- | --- | --- | --- | --- | --- |
| O=C(/C(=C/c1ccc(Cl)cc1)n1cncn1)c1ccc(F)cc1F | 16 (≈ 46.3 µM) | 16 (≈ 46.3 µM) | 64 (≈ 185 µM) | 128 (≈ 370 µM) | 64 (≈ 185 µM) | 32 (≈ 92.6 µM) | 64 (≈ 185 µM) | 32 (≈ 92.6 µM) | 16 (≈ 46.3 µM) | 32 (≈ 92.6 µM) |
| Cc1ccc(/C=C(/C(=O)c2ccc(F)cc2F)n2cncn2)cc1 | 16 (≈ 49.2 µM) | 16 (≈ 49.2 µM) | 64 (≈ 197 µM) | 16 (≈ 49.2 µM) | 32 (≈ 98.4 µM) | 64 (≈ 197 µM) | 64 (≈ 197 µM) | 64 (≈ 197 µM) | 32 (≈ 98.4 µM) | 32 (≈ 98.4 µM) |
| Cc1ccc(C(=O)/C(=C/c2ccccc2)n2cncn2)cc1C | 256 (≈ 844 µM) | 16 (≈ 52.7 µM) | 128 (≈ 422 µM) | 128 (≈ 422 µM) | 16 (≈ 52.7 µM) | 128 (≈ 422 µM) | 128 (≈ 422 µM) | 64 (≈ 211 µM) | 256 (≈ 844 µM) | 256 (≈ 844 µM) |
| O=C(/C(=C/c1ccccc1)n1cncn1)c1ccc(N2CCOCC2)cc1N1CCOCC1 | 64 (≈ 144 µM) | 128 (≈ 287 µM) | 64 (≈ 144 µM) | 128 (≈ 287 µM) | 32 (≈ 71.8 µM) | 32 (≈ 71.8 µM) | 64 (≈ 144 µM) | 64 (≈ 144 µM) | 32 (≈ 71.8 µM) | 64 (≈ 144 µM) |
| O=C(/C(=C/c1ccc(Cl)cc1)n1cncn1)c1ccc(Cl)cc1 | 64 (≈ 186 µM) | 64 (≈ 186 µM) | 32 (≈ 93 µM) | 8 (≈ 23.2 µM) | 16 (≈ 46.5 µM) | 16 (≈ 46.5 µM) | 64 (≈ 186 µM) | 32 (≈ 93 µM) | 32 (≈ 93 µM) | 32 (≈ 93 µM) |
| CCn1cc(C(=O)O)c(=O)c2cc(F)c(N3CCNCC3)cc21 [NORFLOXACIN] | – | – | 8 (≈ 25.1 µM) | 16 (≈ 50.1 µM) | 16 (≈ 50.1 µM) | 4 (≈ 12.5 µM) | 2 (≈ 6.26 µM) | 1 (≈ 3.13 µM) | 0.5 (≈ 1.57 µM) | 8 (≈ 25.1 µM) |
| O=C(N[C@H](CO)[C@H](O)c1ccc([N+](=O)[O-])cc1)C(Cl)Cl [CHLORAMPHENICOL] | – | – | 32 (≈ 99 µM) | 32 (≈ 99 µM) | 32 (≈ 99 µM) | 32 (≈ 99 µM) | 8 (≈ 24.8 µM) | 32 (≈ 99 µM) | 16 (≈ 49.5 µM) | 16 (≈ 49.5 µM) |
| O=C(/C(=C/c1ccccc1)n1cncn1)c1ccc(N2CCCCC2)cc1N1CCCCC1 | 16 (≈ 36.2 µM) | 16 (≈ 36.2 µM) | 64 (≈ 145 µM) | 128 (≈ 290 µM) | 64 (≈ 145 µM) | 32 (≈ 72.5 µM) | 64 (≈ 145 µM) | 32 (≈ 72.5 µM) | 16 (≈ 36.2 µM) | 32 (≈ 72.5 µM) |
| OC(Cn1cncn1)(Cn1cncn1)c1ccc(F)cc1F [FLUCONAZOLE] | 4 (≈ 13.1 µM) | 1 (≈ 3.27 µM) | – | – | – | – | – | – | – | – |
| O=C(/C(=C/c1ccc(F)cc1)n1cncn1)c1ccc(F)cc1F | 64 (≈ 194 µM) | 64 (≈ 194 µM) | 16 (≈ 48.6 µM) | 32 (≈ 97.2 µM) | 32 (≈ 97.2 µM) | 32 (≈ 97.2 µM) | 32 (≈ 97.2 µM) | 64 (≈ 194 µM) | 64 (≈ 194 µM) | 128 (≈ 389 µM) |
| Cc1ccc(C(=O)/C(=C/c2ccccc2)n2cncn2)c(C)c1 | 256 (≈ 844 µM) | 128 (≈ 422 µM) | 128 (≈ 422 µM) | 256 (≈ 844 µM) | 256 (≈ 844 µM) | 128 (≈ 422 µM) | 256 (≈ 844 µM) | 128 (≈ 422 µM) | 128 (≈ 422 µM) | 64 (≈ 211 µM) |
| O=C(/C(=C/c1ccccc1)n1cncn1)c1ccc(F)cc1N1CCOCC1 | 32 (≈ 84.6 µM) | 128 (≈ 338 µM) | 32 (≈ 84.6 µM) | 64 (≈ 169 µM) | 16 (≈ 42.3 µM) | 32 (≈ 84.6 µM) | 64 (≈ 169 µM) | 32 (≈ 84.6 µM) | 32 (≈ 84.6 µM) | 128 (≈ 338 µM) |
| COc1ccc(/C=C(/C(=O)c2ccc(F)cc2F)n2cncn2)cc1 | 32 (≈ 93.8 µM) | 16 (≈ 46.9 µM) | 8 (≈ 23.4 µM) | 16 (≈ 46.9 µM) | 16 (≈ 46.9 µM) | 32 (≈ 93.8 µM) | 16 (≈ 46.9 µM) | 8 (≈ 23.4 µM) | 8 (≈ 23.4 µM) | 4 (≈ 11.7 µM) |
| O=C(/C(=C/c1ccccc1)n1cncn1)c1ccc(F)cc1F | 64 (≈ 206 µM) | 128 (≈ 411 µM) | 64 (≈ 206 µM) | 128 (≈ 411 µM) | 32 (≈ 103 µM) | 32 (≈ 103 µM) | 64 (≈ 206 µM) | 64 (≈ 206 µM) | 32 (≈ 103 µM) | 64 (≈ 206 µM) |
| O=C(/C(=C/c1ccccc1)n1cncn1)c1ccc(F)cc1N1CCCC1 | 256 (≈ 706 µM) | 32 (≈ 88.3 µM) | 16 (≈ 44.1 µM) | 16 (≈ 44.1 µM) | 8 (≈ 22.1 µM) | 4 (≈ 11 µM) | 16 (≈ 44.1 µM) | 8 (≈ 22.1 µM) | 16 (≈ 44.1 µM) | 16 (≈ 44.1 µM) |
| O=C(/C(=C/c1ccccc1)n1cncn1)c1ccc(N2CCCC2)cc1N1CCCC1 | 4 (≈ 9.67 µM) | 8 (≈ 19.3 µM) | 32 (≈ 77.4 µM) | 32 (≈ 77.4 µM) | 32 (≈ 77.4 µM) | 8 (≈ 19.3 µM) | 16 (≈ 38.7 µM) | 16 (≈ 38.7 µM) | 32 (≈ 77.4 µM) | 16 (≈ 38.7 µM) |
| CN(C)c1ccc(/C=C(/C(=O)c2ccc(F)cc2F)n2cncn2)cc1 | 64 (≈ 181 µM) | 16 (≈ 45.2 µM) | 64 (≈ 181 µM) | 256 (≈ 722 µM) | 128 (≈ 361 µM) | 64 (≈ 181 µM) | 64 (≈ 181 µM) | 64 (≈ 181 µM) | 64 (≈ 181 µM) | 32 (≈ 90.3 µM) |
| O=C(/C(=C/c1ccccc1)n1cncn1)c1ccc(Cl)cc1 | 64 (≈ 207 µM) | 16 (≈ 51.7 µM) | 64 (≈ 207 µM) | 256 (≈ 826 µM) | 128 (≈ 413 µM) | 64 (≈ 207 µM) | 64 (≈ 207 µM) | 64 (≈ 207 µM) | 64 (≈ 207 µM) | 32 (≈ 103 µM) |
